Several values for one entry are separate records, joined by “and”; a condition that tells them apart may be missing. Identical values can stand only once. Activity calls are given as the source filed them. The rule behind the calls is not given here. Where a SMILES comes first, the peptide text is derived from it.
Columns and labels:
Caspase-2 (Homo sapiens) [1] = biological target: T1, Caspase-2 (Homo sapiens) (UniProt P42575); assay: Inhibition of recombinant caspase-2 (unknown origin) at 12.5 uM using Z-VDVAD-AFC as substrate measured after 40 mins by fluorescence assay relative to control
T1 sequence (whole entry): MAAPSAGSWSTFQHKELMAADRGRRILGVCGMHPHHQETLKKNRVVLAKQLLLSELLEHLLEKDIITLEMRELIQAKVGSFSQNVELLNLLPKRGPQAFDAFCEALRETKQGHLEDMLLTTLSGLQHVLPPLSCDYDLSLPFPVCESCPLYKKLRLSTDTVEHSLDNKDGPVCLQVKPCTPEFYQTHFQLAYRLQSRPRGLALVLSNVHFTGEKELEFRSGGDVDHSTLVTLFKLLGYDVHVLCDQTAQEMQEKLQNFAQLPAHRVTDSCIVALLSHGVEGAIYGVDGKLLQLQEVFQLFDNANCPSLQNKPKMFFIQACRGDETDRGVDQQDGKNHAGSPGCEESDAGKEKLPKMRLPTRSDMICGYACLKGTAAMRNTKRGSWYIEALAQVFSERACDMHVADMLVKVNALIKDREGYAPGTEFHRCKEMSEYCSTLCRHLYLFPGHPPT
Method in brief: (§1)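 Two-point single-run screen in duplicate at 12.5 and 6.25 µM. Then 5 µM Z-VDVAD-AFC, 40 min at 37 °C, stopped with 5 M acetic acid. AFC fluorescence read at ex 400/em 505 nm, corrected for buffer+protein background.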

Caspase-2 (Homo sapiens) [2] = biological target: T1, Caspase-2 (Homo sapiens); assay: Inhibition of recombinant caspase-2 (unknown origin) at 6.25 uM using Z-VDVAD-AFC as substrate measured after 40 mins by fluorescence assay relative to control; method in brief: as §1
Caspase-2 [3] = biological target: T2, Caspase-2 (Homo sapiens, UniProt P42575); assay: Inhibition of recombinant caspase-2 (unknown origin) using Z-VDVAD-AFC as substrate measured after 40 mins by fluorescence assay
T2 sequence (P42575 whole entry): T1 sequence (whole entry)
Method in brief: (§2)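 Ten-point curves in duplicate, 0.4 nM–100 µM. Enzyme (5 nM caspase-2 or cp-caspase-2) in MES pH 6.5 buffer with 10 mM DTT, preincubated with compound 40 min at 37 °C. Then 5 µM Z-VDVAD-AFC. AFC read at ex 400/em 505 nm every 3 min for 1 h. Background-corrected 40-min values fitted to four-parameter sigmoidal curves. Mean ± SEM of N independent experiments.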

Homo sapiens = organism: Homo sapiens; assay: Selectivity ratio of IC50 for recombinant caspase-3 (unknown origin) to recombinant caspase-2 (unknown origin)
Caspase-2 (Homo sapiens) [4] = biological target: T1, Caspase-2 (Homo sapiens); assay: Covalent irreversible binding affinity to recombinant caspase-2 (unknown origin) assessed as modification at Cys320 residue measured after 1 hr by trypsin digestion based UPLC-MS/MS analysis
Method in brief: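 Recombinant caspase-2 (34 µM, 15 µL) mixed with test compound (1 µL of 10 mM DMSO stock), brought to 50 µL in MES pH 6.5 caspase-2 buffer, 1 h at 37 °C. Then iodoacetamide (62 mM final) 1 h dark RT. Samples denatured in 8 M urea/5 mM DTT and re-alkylated with IAD. Trypsin digestion overnight at 37 °C with 10% acetonitrile. C18 desalting, then gradient LC-MS/MS peptide sequencing.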

HepG2 [5] = assay: Induction of GSH depletion in human HepG2 cells at <10 uM measured after 22 hrs by GSH-glo luminescence assay; type: functional, cell-based
Method in brief: (§3)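 HepG2 cells at 250 cells/well, 1536-well format, settled 4 h at 37 °C and 5% CO2. Compound added (50 nL), 22 h incubation. Medium removed by centrifugation. GSH-Glo reagent 30 min at RT, then Luciferin Detection Reagent 15 min at RT. Luminescence read.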

HepG2 [6] = assay: Induction of GSH depletion in human HepG2 cells at >10 uM measured after 22 hrs by GSH-glo luminescence assay; type: functional, cell-based; method in brief: as §3
HepG2 [7] = assay: Cytotoxicity against human HepG2 cells assessed as reduction in cell viability measured after 22 hrs by cell-titer glo assay; type: functional, cell-based
Method in brief: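 HepG2 cells at 250 cells/well, 1536-well format, settled 4 h at 37 °C and 5% CO2. Compound added acoustically (50 nL), 22 h at 37 °C. CellTiter-Glo reagent added, 15 min at room temperature, then luminescence read.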

Caspase-2 [8] = biological target: T2, Caspase-2; assay: Inhibition of recombinant cp-caspase-2 (unknown origin) using Z-VDVAD-AFC as substrate measured after 40 mins by fluorescence assay; method in brief: as §2
Caspase-3 [9] = biological target: T3, Caspase-3 (Homo sapiens, UniProt P42574); assay: Inhibition of recombinant caspase-3 (unknown origin) using Ac-DEVD-AFC as substrate measured after 40 mins by fluorescence assay
T3 sequence (P42574 whole entry): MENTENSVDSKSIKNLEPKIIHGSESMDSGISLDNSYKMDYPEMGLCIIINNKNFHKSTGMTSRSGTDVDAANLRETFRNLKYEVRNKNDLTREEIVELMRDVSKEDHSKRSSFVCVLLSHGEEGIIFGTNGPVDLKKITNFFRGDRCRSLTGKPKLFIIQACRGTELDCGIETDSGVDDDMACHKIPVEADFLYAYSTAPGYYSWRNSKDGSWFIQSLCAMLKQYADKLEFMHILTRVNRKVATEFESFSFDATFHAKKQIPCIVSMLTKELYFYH

Caspase-3 [10] = biological target: T3, Caspase-3; assay: Inhibition of recombinant caspase-3 (unknown origin) at 125 uM using Ac-DEVD-AFC as substrate measured after 40 mins by fluorescence assay relative to control; details: recombinant caspase-3, probe Ac-DEVD-AFC
Caspase-3 [11] = biological target: T3, Caspase-3; assay: Inhibition of recombinant caspase-3 (unknown origin) at 62.5 uM using Ac-DEVD-AFC as substrate measured after 40 mins by fluorescence assay relative to control; details: recombinant caspase-3, probe Ac-DEVD-AFC
Caspase-2 (Homo sapiens) [12] = biological target: T1, Caspase-2 (Homo sapiens); assay: Irreversible inhibition of recombinant caspase-2 (unknown origin) assessed as ratio of Kinact/Ki using Z-VDVAD-AFC as substrate measured after 40 mins by fluorescence assay
Method in brief: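 Caspase-2 kinetic fluorometric assay with Z-VDVAD-AFC. kOBS values obtained from progress curves at four or more inhibitor concentrations. kinact/Ki then derived by two-step irreversible secondary regression (Copeland).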

HepG2 [13] = assay: Induction of GSH depletion in human HepG2 cells measured after 22 hrs by GSH-glo luminescence assay; details: HepG2, 22 h, read-out: pIC50 (converted)
Caspase-2 (Homo sapiens) [14] = biological target: T1, Caspase-2 (Homo sapiens); assay: Covalent irreversible binding affinity to recombinant caspase-2 (unknown origin) assessed as modification at Cys320 residue […] measured after 1 hr by trypsin digestion based UPLC-MS/MS analysis
Method in brief: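 Recombinant caspase-2 (34 µM stock) incubated 1 h at 37 °C with compound (10 mM DMSO stock) in pH 6.5 MES buffer with NaCl, CHAPS, sucrose and 10 mM DTT. Free cysteines were capped with iodoacetamide (62 mM final, 1 h, dark, RT). Samples were dried, denatured in 8 M urea/DTT, re-alkylated, trypsin-digested overnight at 37 °C, C18-desalted and analysed by gradient LC-MS/MS peptide sequencing.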

| Structure (SMILES) | inhibition (Caspase-2 (Homo sapiens) [1]) [%] | inhibition (Caspase-2 (Homo sapiens) [2]) [%] | IC50 (Caspase-2 [3]) | Ratio IC50 (Homo sapiens) | Activity (Caspase-2 (Homo sapiens) [4]) | IC50 (Caspase-2 [8]) [µM] | IC50 (Caspase-3 [9]) | inhibition at 40 min, 125 µM (Caspase-3 [10]) [%] | inhibition at 40 min, 62.5 µM (Caspase-3 [11]) [%] | Ratio (Caspase-2 (Homo sapiens) [12]) | IC50 (HepG2 [13]) [µM] | Activity (HepG2 [5]) | Activity (HepG2 [6]) | Activity (HepG2 [7]) | IC50 (HepG2 [7]; HepG2, 22 h) [µM] | Activity (Caspase-2 (Homo sapiens) [14]) |
| --- | --- | --- | --- | --- | --- | --- | --- | --- | --- | --- | --- | --- | --- | --- | --- | --- |
| CN1C(=O)CN(C(=O)CCl)c2ccc(Br)cc21 | 79 | 62 | 3.16 µM | > 16 | Active | 6.03 | > 50.1 µM | 14 | 0 |  |  | inactive | Active | Active |  |  |
| Cc1nc(-c2ccc3c(c2)CCN3C(=O)CCl)cs1 | 89 | 79 | 1.82 µM and 3.39 µM |  | Active | 4.9 | 35.5 µM and > 31.6 µM | 16 | 10 |  | 1.78 |  |  |  | 2.24 |  |
| NC(=O)CI |  |  |  |  |  |  |  |  |  |  |  |  |  |  |  | Active |
| O=C1CN(C(=O)CCl)c2ccccc2N1 | 92 | 86 | 1.07 µM and 3.31 µM | 27 | Active |  | 28.8 µM | 90 | 59 | 4.49 10^4/M/s |  | inactive | Active | Active |  |  |

More lines, main results first:

| inhibition (Caspase-2 (Homo sapiens) [1]) [%] | inhibition (Caspase-2 (Homo sapiens) [2]) [%] | IC50 (Caspase-2 [3]) | Ratio IC50 (Homo sapiens) | Activity (Caspase-2 (Homo sapiens) [4]) | IC50 (Caspase-2 [8]) [µM] | IC50 (Caspase-3 [9]) | inhibition at 40 min, 125 µM (Caspase-3 [10]) [%] | inhibition at 40 min, 62.5 µM (Caspase-3 [11]) [%] | Ratio (Caspase-2 (Homo sapiens) [12]) | IC50 (HepG2 [13]) [µM] | Structure (SMILES) | Activity (HepG2 [5]) | Activity (HepG2 [6]) | Activity (HepG2 [7]) | IC50 (HepG2 [7]; HepG2, 22 h) [µM] | Activity (Caspase-2 (Homo sapiens) [14]) |
| --- | --- | --- | --- | --- | --- | --- | --- | --- | --- | --- | --- | --- | --- | --- | --- | --- |
| 79.7 |  | 5.25 µM | > 12 |  |  | > 63.1 µM | 21.7 |  |  |  | COc1ccc2nc(NC(=O)CCl)sc2c1 |  |  |  |  |  |
| 93 | 92 | 1.29 µM | 7 | Active |  | 9.55 µM | 30 | 24 | 5.86 10^4/M/s |  | O=C(CCl)Nc1ccc(NC(=O)c2cccs2)cc1 |  |  |  |  |  |
|  |  |  |  |  | 0.0479 |  |  |  |  |  | CC(=O)N[C@H](C(=O)N[C@@H](CC(=O)O)C(=O)N[C@H](C(=O)N[C@@H](C)C(=O)N[C@H](C=O)CC(=O)O)C(C)C)C(C)C (Ac-VDVAD-aldehyde) |  |  |  |  |  |

Reference: ChEMBL document CHEMBL5634075, “An electrophilic fragment screening for the development of small molecules targeting caspase-2” (Eur J Med Chem, 2023)
